Source: ChEMBL document CHEMBL4689842, “EUbOPEN Chemogenomics Library wave 1” (2021)
Where “and” joins values, the source holds several entries; their conditions need not be identical. Equal values may be shown once.

Key:
Format in all cases: toxicity, cell-based
Fibroblast [1] = experiment: Multiplex assay against human fibroblast; conditions: 10 µM, compound concentration 10 uM
How it was run: (§1)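 Cells were classed with CellPathfinder machine-learning gating, first as Hoechst high-intensity objects or normal cells, then (normal cells) as healthy, pyknosed or fragmented nuclei, and finally (pyknosed cells) as mitotic or apoptotic. Staining of live cells at seeding used Hoechst33342, BioTracker Green Microtubule Cytoskeleton Dye, MitoTracker Red and Annexin V Alexa Fluor 680, with imaging on a CQ1 microscope at 37°C and 5% CO2 after compound addition. Tubulin, mitochondrial-mass and membrane-permeability phenotypes are per cents of healthy-nucleus cells.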

HEK-293T [2] = experiment: Multiplex assay against HEK293T; conditions: human, 10 µM, compound concentration 10 uM; how it was run: as §1;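 as to Population Tubulin-Different-Phenotype (%): share of the cells with healthy nuclei that show this phenotype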
U2OS [3] = experiment: Multiplex assay against U2OS; conditions: human, 10 µM, compound concentration 10 uM; how it was run: as §1
HEK-293T [4] = experiment: Incucyte cell viability with HEK293T; conditions: human, 10 µM, compound concentration 10 uM; also: filed as whole numbers so only -1 and 0 and 1 occur
Fibroblast [5] = experiment: Incucyte cell viability with human fibroblast; conditions: 10 µM, compound concentration 10 uM; also: filed as whole numbers so only -1 and 0 and 1 occur
U2OS [6] = experiment: Incucyte cell viability with U2OS; conditions: human, 10 µM, compound concentration 10 uM; also: filed as whole numbers so only -1 and 0 and 1 occur
[7] = 6 h, replicate number 1, timepoint 6 hours
[8] = 12 h, replicate number 1, timepoint 12 hours
[9] = 18 h, replicate number 1, timepoint 18 hours
[10] = 24 h, replicate number 1, timepoint 24 hours

CNCc1ccccc1-c1csc([C@@H](C)Nc2nc(C)nc3cc(OC)c(OC)cc23)c1 [BAY-293]
Population Apoptotic (%) (Fibroblast [1]; 12 h, replicate 1): 45% and 52%
Population Fragmented Nuclei (%) (Fibroblast [1]; 12 h, replicate 1): 29% and 38%
Population Healthy Nuclei (%) (Fibroblast [1]; 12 h, replicate 1): 45% and 27%
Population Membrane Permeable-Phenotype (%) (Fibroblast [1]; 12 h, replicate 1): 11% and 24%
Population Mitotic Cells (%) (Fibroblast [1]; 12 h, replicate 1): 54% and 47%
Population Normal (%) (Fibroblast [1]; 12 h, replicate 1): 58% and 87%
Population Pyknosed Nuclei (%) (Fibroblast [1]; 12 h, replicate 1): 24% and 33%
Population Apoptotic (%) (Fibroblast [1]; 12 h, replicate 2): 83% and 66%
Population Fragmented Nuclei (%) (Fibroblast [1]; 12 h, replicate 2): 50% and 52%
Population Healthy Nuclei (%) (Fibroblast [1]; 12 h, replicate 2): 17% and 31%
Population Hoechst High Intensity Objects (%) (Fibroblast [1]; 12 h, replicate 2): 34% and 42%
Population Membrane Permeable-Phenotype (%) (Fibroblast [1]; 12 h, replicate 2): 20% and 8%
Population Mitotic Cells (%) (Fibroblast [1]; 12 h, replicate 2): 16% and 33%
Population Normal (%) (Fibroblast [1]; 12 h, replicate 2): 65% and 57%
Population Pyknosed Nuclei (%) (Fibroblast [1]; 12 h, replicate 2): 32% and 16%
Population Tubulin-Different-Phenotype (%) (Fibroblast [1]; 12 h, replicate 2): 50% and 30%
Population Apoptotic (%) (Fibroblast [1]; 24 h, replicate 1): 89% and 38%
Population Fragmented Nuclei (%) (Fibroblast [1]; 24 h, replicate 1): 36% and 23%
Population Hoechst High Intensity Objects (%) (Fibroblast [1]; 24 h, replicate 1): 16% and 40%
Population Membrane Permeable-Phenotype (%) (Fibroblast [1]; 24 h, replicate 1): 11% and 4%
Population Normal (%) (Fibroblast [1]; 24 h, replicate 1): 83% and 59%
Population Pyknosed Nuclei (%) (Fibroblast [1]; 24 h, replicate 1): 56% and 28%
Population Tubulin-Different-Phenotype (%) (Fibroblast [1]; 24 h, replicate 1): 22% and 14%
Population Apoptotic (%) (Fibroblast [1]; 24 h, replicate 2): 66% and 90%
Population Fragmented Nuclei (%) (Fibroblast [1]; 24 h, replicate 2): 52% and 60%
Population Hoechst High Intensity Objects (%) (Fibroblast [1]; 24 h, replicate 2): 44%
Population Normal (%) (Fibroblast [1]; 24 h, replicate 2): 55%
Population Pyknosed Nuclei (%) (Fibroblast [1]; 24 h, replicate 2): 10% and 27%
Population Tubulin-Different-Phenotype (%) (Fibroblast [1]; 24 h, replicate 2): 38% and 20%
Population Apoptotic (%) (HEK-293T [2]; 12 h, replicate 1): 19% and 47%
Population Fragmented Nuclei (%) (HEK-293T [2]; 12 h, replicate 1): 20% and 21%
Population Healthy Nuclei (%) (HEK-293T [2]; 12 h, replicate 1): 45% and 17%
Population Hoechst High Intensity Objects (%) (HEK-293T [2]; 12 h, replicate 1): 16% and 22%
Population Membrane Permeable-Phenotype (%) (HEK-293T [2]; 12 h, replicate 1): 29% and 15%
Population Mitochondria Different-Phenotype (%) (HEK-293T [2]; 12 h, replicate 1): 18% and 54%
Population Mitotic Cells (%) (HEK-293T [2]; 12 h, replicate 1): 80% and 52%
Population Normal (%) (HEK-293T [2]; 12 h, replicate 1): 83% and 77%
Population Pyknosed Nuclei (%) (HEK-293T [2]; 12 h, replicate 1): 34% and 61%
Population Tubulin-Different-Phenotype (%) (HEK-293T [2]; 12 h, replicate 1): 80% and 65%
Total Cell Count (HEK-293T [2]; 12 h, replicate 1): 581 and 619
Population Fragmented Nuclei (%) (HEK-293T [2]; 12 h, replicate 2): 5% and 2%
Population Healthy Nuclei (%) (HEK-293T [2]; 12 h, replicate 2): 80% and 57%
Population Hoechst High Intensity Objects (%) (HEK-293T [2]; 12 h, replicate 2): 3% and 9%
Population Membrane Permeable-Phenotype (%) (HEK-293T [2]; 12 h, replicate 2): 7%
Population Mitotic Cells (%) (HEK-293T [2]; 12 h, replicate 2): 91% and 65%
Population Normal (%) (HEK-293T [2]; 12 h, replicate 2): 96% and 90%
Population Pyknosed Nuclei (%) (HEK-293T [2]; 12 h, replicate 2): 14% and 40%
Population Tubulin-Different-Phenotype (%) (HEK-293T [2]; 12 h, replicate 2): 95% and 92%
Total Cell Count (HEK-293T [2]; 12 h, replicate 2): 1447 and 918
Population Apoptotic (%) (HEK-293T [2]; 24 h, replicate 1): 55% and 23%
Population Fragmented Nuclei (%) (HEK-293T [2]; 24 h, replicate 1): 28% and 17%
Population Hoechst High Intensity Objects (%) (HEK-293T [2]; 24 h, replicate 1): 25% and 13%
Population Membrane Permeable-Phenotype (%) (HEK-293T [2]; 24 h, replicate 1): 17% and 36%
Population Mitochondria Different-Phenotype (%) (HEK-293T [2]; 24 h, replicate 1): 45% and 16%
Population Mitotic Cells (%) (HEK-293T [2]; 24 h, replicate 1): 44% and 76%
Population Normal (%) (HEK-293T [2]; 24 h, replicate 1): 74% and 86%
Population Tubulin-Different-Phenotype (%) (HEK-293T [2]; 24 h, replicate 1): 59% and 89%
Total Cell Count (HEK-293T [2]; 24 h, replicate 1): 668 and 627
Population Fragmented Nuclei (%) (HEK-293T [2]; 24 h, replicate 2): 5% and 15%
Population Healthy Nuclei (%) (HEK-293T [2]; 24 h, replicate 2): 46% and 79%
Population Mitotic Cells (%) (HEK-293T [2]; 24 h, replicate 2): 53% and 94%
Population Normal (%) (HEK-293T [2]; 24 h, replicate 2): 89% and 96%
Population Tubulin-Different-Phenotype (%) (HEK-293T [2]; 24 h, replicate 2): 73% and 82%
Total Cell Count (HEK-293T [2]; 24 h, replicate 2): 918 and 2344
Population Apoptotic (%) (U2OS [3]; 12 h, replicate 1): 63% and 46%
Population Healthy Nuclei (%) (U2OS [3]; 12 h, replicate 1): 36% and 80%
Population Hoechst High Intensity Objects (%) (U2OS [3]; 12 h, replicate 1): 5% and 4%
Population Membrane Permeable-Phenotype (%) (U2OS [3]; 12 h, replicate 1): 73% and 54%
Population Mitochondria Different-Phenotype (%) (U2OS [3]; 12 h, replicate 1): 88% and 36%
Population Mitotic Cells (%) (U2OS [3]; 12 h, replicate 1): 36% and 53%
Population Normal (%) (U2OS [3]; 12 h, replicate 1): 94% and 95%
Population Tubulin-Different-Phenotype (%) (U2OS [3]; 12 h, replicate 1): 100% and 98%
Population Apoptotic (%) (U2OS [3]; 12 h, replicate 2): 54% and 52%
Population Fragmented Nuclei (%) (U2OS [3]; 12 h, replicate 2): 9% and 17%
Population Healthy Nuclei (%) (U2OS [3]; 12 h, replicate 2): 72% and 52%
Population Hoechst High Intensity Objects (%) (U2OS [3]; 12 h, replicate 2): 14% and 16%
Population Membrane Permeable-Phenotype (%) (U2OS [3]; 12 h, replicate 2): 46% and 75%
Population Mitochondria Different-Phenotype (%) (U2OS [3]; 12 h, replicate 2): 56% and 97%
Population Mitotic Cells (%) (U2OS [3]; 12 h, replicate 2): 45% and 47%
Population Normal (%) (U2OS [3]; 12 h, replicate 2): 85% and 83%
Population Pyknosed Nuclei (%) (U2OS [3]; 12 h, replicate 2): 17% and 30%
Population Tubulin-Different-Phenotype (%) (U2OS [3]; 12 h, replicate 2): 97%
Population Apoptotic (%) (U2OS [3]; 24 h, replicate 1): 91%
Population Fragmented Nuclei (%) (U2OS [3]; 24 h, replicate 1): 19% and 7%
Population Hoechst High Intensity Objects (%) (U2OS [3]; 24 h, replicate 1): 19% and 7%
Population Membrane Permeable-Phenotype (%) (U2OS [3]; 24 h, replicate 1): 100% and 52%
Population Mitochondria Different-Phenotype (%) (U2OS [3]; 24 h, replicate 1): 100% and 64%
Population Mitotic Cells (%) (U2OS [3]; 24 h, replicate 1): 8%
Population Normal (%) (U2OS [3]; 24 h, replicate 1): 80% and 92%
Population Pyknosed Nuclei (%) (U2OS [3]; 24 h, replicate 1): 66% and 27%
Population Tubulin-Different-Phenotype (%) (U2OS [3]; 24 h, replicate 1): 100% and 97%
Population Apoptotic (%) (U2OS [3]; 24 h, replicate 2): 84% and 45%
Population Fragmented Nuclei (%) (U2OS [3]; 24 h, replicate 2): 25% and 10%
Population Healthy Nuclei (%) (U2OS [3]; 24 h, replicate 2): 30% and 60%
Population Hoechst High Intensity Objects (%) (U2OS [3]; 24 h, replicate 2): 10% and 8%
Population Membrane Permeable-Phenotype (%) (U2OS [3]; 24 h, replicate 2): 91% and 43%
Population Mitochondria Different-Phenotype (%) (U2OS [3]; 24 h, replicate 2): 95% and 72%
Population Normal (%) (U2OS [3]; 24 h, replicate 2): 89% and 91%
Population Pyknosed Nuclei (%) (U2OS [3]; 24 h, replicate 2): 44% and 28%
Population Tubulin-Different-Phenotype (%) (U2OS [3]; 24 h, replicate 2): 95% and 96%
Growth Rate (HEK-293T [4]; [7]): 0
Growth Rate (HEK-293T [4]; [8]): 0
Growth Rate (HEK-293T [4]; [9]): 0
Growth Rate (HEK-293T [4]; [10]): 0
Growth Rate (Fibroblast [5]; [7]): 0
Growth Rate (Fibroblast [5]; [8]): 0
Growth Rate (Fibroblast [5]; [9]): 0
Growth Rate (Fibroblast [5]; [10]): 0
Growth Rate (U2OS [6]; 0 h, replicate number 1, timepoint 0 hours): 0
Growth Rate (U2OS [6]; [7]): 0
Growth Rate (U2OS [6]; 6 h, replicate number 2, timepoint 6 hours): 1
Growth Rate (U2OS [6]; [8]): 0
Growth Rate (U2OS [6]; [9]): 0
Growth Rate (U2OS [6]; [10]): 0
